Measured values gathered from unrelated publications.
ADORA3: Adenosine receptor A3 (ADORA3, Homo sapiens, UniProt P0DMS8)
Liver carboxylesterase: Liver carboxylesterase (Sus scrofa, UniProt Q29550)
DRD2: D(2) dopamine receptor (DRD2, Homo sapiens, UniProt P14416)

SMILES	target	observed	mode	method	pH	notes	Ki
O=C1c2ccccc2CCN1CCCCN1CCN(c2cccc(Cl)c2Cl)CC1	5-hydroxytryptamine receptor 1E (HTR1E, Homo sapiens, UniProt P28566)	ligand displacement	–	radioligand	–	–	3.45 µM
CNC(=O)[C@@]12C[C@@H]1[C@@H](n1cnc3c(NCc4cccc(C#CCCCCc5cn(C67CC8CC(CC(C8)C6)C7)nn5)c4)nc(Cl)nc31)[C@H](O)[C@@H]2O	ADORA3	ligand displacement	–	radioligand	–	cell membranes	0.0218 µM
CC(C)CCCC(C)N1CCCn2c1nc1c2c(=O)n(C)c(=O)n1C (stereo not shown)	ADORA3	ligand displacement	–	radioligand	–	cell membranes	2.57 µM
CCCCC[C@H](O)/C=C/C1=C(CCCCCCC(=O)O)C(=O)CC1	Liver carboxylesterase	enzyme activity	inhibitor	HPLC	pH 7.4	–	16 µM
CNC(=O)[C@@]12C[C@@H]1[C@@H](n1cnc3c(NCc4cn(-c5ccc(F)c(N)c5)nn4)nc(Cl)nc31)[C@H](O)[C@@H]2O	ADORA3	ligand displacement	–	radioligand	–	cell membranes	0.0226 µM
CC[C@H](C)[C@H](NC(=O)CN)C(=O)N[C@H](C(=O)N[C@@H](CC(N)=O)C(=O)N[C@H](C(=O)N[C@@H](CC(C)C)C(=O)N[C@@H](CCC(N)=O)C(=O)N[C@@H](CCCCN)C(=O)N[C@@H](Cc1ccc(O)cc1)C(=O)N[C@@H](Cc1ccc(O)cc1)C(=O)N[C@@H](CO)C(=O)N[C@@H](CCCNC(=N)N)C(=O)N[C@H](C(=O)N[C@@H](CCCNC(=N)N)C(=O)NCC(=O)NCC(=O)N[C@@H](CCCNC(=N)N)C(=O)N[C@H]1CSSC[C@@H](C(=O)N[C@@H](CO)C(=O)N[C@H](C(=O)N[C@@H](CCCNC(=N)N)C(=O)NCC(=O)N[C@@H](CCCNC(=N)N)C(=O)N[C@@H](CCCCN)C(=O)N[C@@H](CO)C(=O)N[C@@H](CO)C(=O)N[C@@H](CCCNC(=N)N)C(=O)N[C@@H](CCCNC(=N)N)C(=O)N[C@@H](CCCCN)C(=O)N[C@@H](CCCCN)C(N)=O)[C@@H](C)O)NC(=O)[C@H](CCCCN)NC(=O)CNC(=O)[C@H]([C@@H](C)CC)NC(=O)[C@H](CCC(N)=O)NC(=O)[C@H](CCC(=O)O)NC(=O)[C@H](CCC(=O)O)NC(=O)[C@H](CCCCN)NC(=O)[C@@H]2CCCN2C(=O)[C@H](CC(C)C)NC(=O)[C@H](CO)NC(=O)[C@H](CO)NC(=O)[C@H](CC(C)C)NC(=O)[C@H](C(C)C)NC(=O)[C@H](C)NC1=O)C(C)C)[C@@H](C)O)[C@@H](C)CC	Melanocyte-stimulating hormone receptor (MC1R, Homo sapiens, UniProt Q01726)	ligand displacement in cells	–	–	–	–	0.373 µM
COc1cccc(CCC2=NCCN2CCc2ccccc2)c1	DRD2	ligand displacement	–	radioligand	–	–	> 10 µM
CCCC(C)N1CCCn2c1nc1c2c(=O)n(C)c(=O)n1C (stereo not shown)	ADORA3	ligand displacement	–	radioligand	–	cell membranes	> 10 µM
CCCC[C@H](NC(=O)[C@H](CO)NC(=O)[C@H](Cc1ccc(O)cc1)NC(=O)[C@H](CO)NC(C)=O)C(=O)N[C@@H](CCC(=O)O)C(=O)N[C@@H](Cc1c[nH]cn1)C(=O)N[C@@H](C)C(=O)N[C@@H](CCCNC(=N)N)C(=O)N[C@@H](Cc1c[nH]c2ccccc12)C(=O)NCC(=O)N[C@@H](CCCCN)C(=O)N1CCC[C@H]1C(=O)N[C@H](C(=O)NCC(=O)N[C@@H](CCCCN)C(=O)N[C@@H](CCCCN)C(=O)N[C@@H](CCCNC(=N)N)C(N)=O)C(C)C	Melanocortin receptor 3 (MC3R, Homo sapiens, UniProt P41968)	ligand displacement in cells	–	radioligand	–	–	> 1 µM
CCCCCC(C)N1CCCn2c1nc1c2c(=O)n(C)c(=O)n1C (stereo not shown)	ADORA3	ligand displacement	–	radioligand	–	cell membranes	> 10 µM
O=C1c2ccccc2CCCN1CCCCN1CCN(c2ccccn2)CC1	DRD2	ligand displacement	–	radioligand	–	–	0.209 µM
NCCCC[C@H](NC(=O)[C@@H]1CCCN1C(=O)[C@@H]1CSSC[C@H](N)C(=O)N[C@@H](Cc2ccc(O)cc2)C(=O)N[C@@H](Cc2ccccc2)C(=O)N[C@@H](CCC(N)=O)C(=O)N[C@@H](CC(N)=O)C(=O)N1)C(=O)NCC(N)=O	Vasopressin V2 receptor (AVPR2, Homo sapiens, UniProt P30518)	ligand displacement	–	radioligand	–	cell membranes	0.01 µM
CCNC(=O)[C@H]1O[C@@H](n2cnc3c(N)nc(NN=CC4CCC=CO4)nc32)[C@H](O)[C@@H]1O (stereo partly shown)	ADORA3	ligand displacement	–	radioligand	–	–	0.00632 µM
c1ccc(CCC2=NCCN2CCc2ccccc2)cc1	DRD2	ligand displacement	–	radioligand	–	–	> 10 µM
OC[C@H]1OC(O)[C@H](O)[C@@H](O)[C@H]1O (stereo partly shown)	Alpha-galactosidase A (GLA, Homo sapiens, UniProt P06280)	enzyme activity	inhibitor	–	–	–	16000 µM
CCCCC[C@H](O)/C=C/[C@H]1[C@H](O)CC(=O)[C@@H]1CCCCCCC(=O)O	Liver carboxylesterase	enzyme activity	inhibitor	HPLC	–	–	> 28 µM
CCCCCCN1CCCn2c1nc1c2c(=O)n(C)c(=O)n1C	ADORA3	ligand displacement	–	radioligand	–	cell membranes	> 10 µM
CC/C=C\C/C=C\C/C=C\C/C=C\C/C=C\CCCC(=O)O	Liver carboxylesterase	enzyme activity	inhibitor	HPLC	pH 7.4	–	0.34 µM
CC(C)CN1CCCn2c1nc1c2c(=O)n(C)c(=O)n1C	ADORA3	ligand displacement	–	radioligand	–	cell membranes	> 10 µM
